From ChEMBL document CHEMBL1799960, “Diadenosine 5',5''-(boranated)polyphosphonate analogues as selective nucleotide pyrophosphatase/phosphodiesterase inhibitors” (J Med Chem, 2010) come the findings set out here.

Assay [1] has as its target T1, Ectonucleoside triphosphate diphosphohydrolase 2 (Homo sapiens) (UniProt Q9Y5L3).
T1 sequence (whole entry): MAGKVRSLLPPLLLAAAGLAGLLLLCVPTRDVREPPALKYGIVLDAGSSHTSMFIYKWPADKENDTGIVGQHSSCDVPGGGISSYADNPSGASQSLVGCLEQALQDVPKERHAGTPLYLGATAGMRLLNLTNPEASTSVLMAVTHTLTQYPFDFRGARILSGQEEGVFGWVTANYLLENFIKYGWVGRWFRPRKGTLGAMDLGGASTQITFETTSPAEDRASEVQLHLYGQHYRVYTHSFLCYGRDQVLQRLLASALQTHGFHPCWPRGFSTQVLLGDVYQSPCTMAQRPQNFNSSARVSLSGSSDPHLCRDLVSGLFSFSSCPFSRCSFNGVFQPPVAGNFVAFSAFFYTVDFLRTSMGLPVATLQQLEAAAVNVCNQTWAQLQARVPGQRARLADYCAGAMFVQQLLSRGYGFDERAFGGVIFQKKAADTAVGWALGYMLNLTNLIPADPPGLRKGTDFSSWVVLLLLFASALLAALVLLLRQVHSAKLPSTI
The assay is described as follows: Inhibition of human NTPDase2 expressed in COS7 cells assessed as amount of inorganic phosphate released using ATP as the substrate at 100 uM after 15 mins by malachite green reagent method. Type of assay: cell-based. The conditions noted are these: COS-7. The method in brief:
(§1)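 Protein extracts of transfected COS-7 cells (ecto-5'-nucleotidase: 100 μM AMP substrate; NTPDases: 100 μM ATP) were preincubated 3 min at 37 °C in Tris-Ringer pH 7.3 with inhibitor at 100 μM final. After 15 min, malachite green stop; Pi read at 630 nm. Activity given as % of substrate-only control. Mean ± SD of three experiments in triplicate.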

For assay [2], the target named is T2, Ectonucleoside triphosphate diphosphohydrolase 8 (Homo sapiens) (UniProt Q5MY95).
T2 sequence (whole entry): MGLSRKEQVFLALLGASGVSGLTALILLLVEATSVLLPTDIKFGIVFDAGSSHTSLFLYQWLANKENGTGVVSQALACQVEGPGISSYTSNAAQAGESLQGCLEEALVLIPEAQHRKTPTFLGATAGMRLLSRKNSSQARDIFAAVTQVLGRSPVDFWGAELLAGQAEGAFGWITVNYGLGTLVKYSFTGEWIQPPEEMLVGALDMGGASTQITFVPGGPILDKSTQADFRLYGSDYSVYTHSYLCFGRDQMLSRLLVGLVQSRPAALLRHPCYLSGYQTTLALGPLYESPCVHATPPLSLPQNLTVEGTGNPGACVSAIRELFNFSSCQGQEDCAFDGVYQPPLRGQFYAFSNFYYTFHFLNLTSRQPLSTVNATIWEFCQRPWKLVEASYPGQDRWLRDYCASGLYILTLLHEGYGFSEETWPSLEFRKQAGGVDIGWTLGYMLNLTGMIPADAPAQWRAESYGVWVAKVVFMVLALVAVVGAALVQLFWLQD
The assay is described as follows: Inhibition of human NTPDase8 expressed in COS7 cells assessed as amount of inorganic phosphate released using ATP as the substrate at 100 uM after 15 mins by malachite green reagent method. The settings on record: COS-7. Type of assay: cell-based. Put shortly:
as §1

In assay [3] the target is T3, Ectonucleotide pyrophosphatase/phosphodiesterase family member 1 (Homo sapiens) (UniProt P22413).
T3 sequence (whole entry): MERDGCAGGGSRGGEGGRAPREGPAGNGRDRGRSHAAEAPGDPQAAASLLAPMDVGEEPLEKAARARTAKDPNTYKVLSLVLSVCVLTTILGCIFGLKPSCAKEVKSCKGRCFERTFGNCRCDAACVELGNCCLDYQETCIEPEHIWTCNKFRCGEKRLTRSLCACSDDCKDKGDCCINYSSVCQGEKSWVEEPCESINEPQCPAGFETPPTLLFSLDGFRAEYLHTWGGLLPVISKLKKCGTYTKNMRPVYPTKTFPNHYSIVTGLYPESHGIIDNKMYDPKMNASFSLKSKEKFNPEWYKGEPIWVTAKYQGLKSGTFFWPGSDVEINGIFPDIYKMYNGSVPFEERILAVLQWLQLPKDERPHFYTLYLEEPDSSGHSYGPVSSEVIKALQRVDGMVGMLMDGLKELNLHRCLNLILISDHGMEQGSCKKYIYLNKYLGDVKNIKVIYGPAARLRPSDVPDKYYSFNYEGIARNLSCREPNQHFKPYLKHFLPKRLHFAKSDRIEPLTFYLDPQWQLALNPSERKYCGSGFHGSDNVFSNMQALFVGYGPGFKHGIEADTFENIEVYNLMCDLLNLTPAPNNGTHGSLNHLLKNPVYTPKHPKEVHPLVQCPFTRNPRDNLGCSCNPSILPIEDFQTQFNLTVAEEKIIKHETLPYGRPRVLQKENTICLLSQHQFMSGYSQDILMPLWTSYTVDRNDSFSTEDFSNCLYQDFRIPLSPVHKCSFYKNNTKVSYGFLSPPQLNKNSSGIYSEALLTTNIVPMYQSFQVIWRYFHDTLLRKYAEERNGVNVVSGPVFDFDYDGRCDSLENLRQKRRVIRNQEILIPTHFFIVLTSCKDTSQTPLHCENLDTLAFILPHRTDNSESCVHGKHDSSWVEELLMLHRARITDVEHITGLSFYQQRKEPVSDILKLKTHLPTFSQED
The assay is described as follows: Inhibition of human NPP1 expressed in COS7 cells assessed as amount of inorganic phosphate released using ATP as the substrate at 100 uM after 15 mins by malachite green reagent method. It counts as cell-based. The settings on record: COS-7.

The target in assay [4] is T4, Ectonucleotide pyrophosphatase/phosphodiesterase family member 1 (Homo sapiens, UniProt P22413).
T4 sequence (P22413 whole entry): T3 sequence (whole entry)
The assay is described as follows: Inhibition of human NPP1 expressed in COS7 cells assessed as enzyme-substrate-inhibitor dissociation constant using pnp-TMP as the substrate after 15 mins […]. Type of assay: cell-based, COS-7.

The target of assay [5] is T3, Ectonucleotide pyrophosphatase/phosphodiesterase family member 1 (Homo sapiens). The assay is described as follows: Inhibition of human NPP1 in human HT29 cells assessed as production of p-nitrophenol using pnp-TMP as the substrate […]. It counts as cell-based. The settings on record: HT-29.
Assay [6] has the same target. The assay is described as follows: Inhibition of human NPP1 in human Saos2 cells assessed as production of p-nitrophenol using pnp-TMP as the substrate […]. Type of assay: cell-based. The settings on record: SAOS-2.
The target in another assay is P2Y purinoceptor 1 (Homo sapiens, UniProt P47900). The assay is described as follows: Agonist activity at GFP tagged-human P2Y1 receptor expressed in human 1321N1 cells assessed as elevation in calcium level after 30 mins by fluorescence spectrophotometric analysis. Type of assay: functional, cell-based.

Calls of active or inactive are those of the source. The rule behind the calls is not given here.

Chain of P2Y purinoceptor 1 (P47900 whole entry): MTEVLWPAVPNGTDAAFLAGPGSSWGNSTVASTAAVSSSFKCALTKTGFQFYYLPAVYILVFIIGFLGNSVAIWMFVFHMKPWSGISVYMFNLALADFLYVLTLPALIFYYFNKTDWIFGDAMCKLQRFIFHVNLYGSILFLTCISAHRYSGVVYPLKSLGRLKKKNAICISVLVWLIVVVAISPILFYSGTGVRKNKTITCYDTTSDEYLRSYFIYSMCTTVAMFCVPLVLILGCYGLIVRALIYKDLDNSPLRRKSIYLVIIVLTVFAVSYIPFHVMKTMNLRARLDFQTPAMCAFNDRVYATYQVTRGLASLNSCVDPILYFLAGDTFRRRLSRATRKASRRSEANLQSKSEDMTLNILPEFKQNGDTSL

For orientation: inhibition means the drop in the measured response relative to a control, in per cent. The term Ki denotes a dissociation constant, usually derived from enzyme kinetics or from competition with a known ligand. As a reminder, the EC50 is the concentration at which the effect is half-maximal. With `Nc1ncnc2c1ncn2[C@H]1C[C@H](O)[C@@H](COP(=O)(O)CP(=O)(O)OP(=O)(O)CP(=O)(O)OC[C@H]2O[C@@H](n3cnc4c(N)ncnc43)C[C@@H]2O)O1`, the inhibition in assay [1] is 10%; in assay [3] it was more than 90%; in assay [5], 80%; in assay [6] it was 80%. Besides, in assay [2], the inhibition entry is “inactive”. In addition, the Ki in assay [4] worked out at 80 µM. Also, the EC50 at P2Y purinoceptor 1 worked out at 30 µM.
Consider `BP(=O)(OP(=O)(O)CP(=O)(O)OC[C@H]1O[C@@H](n2cnc3c(N)ncnc32)[C@H](O)[C@@H]1O)OP(=O)(O)CP(=O)(O)OC[C@H]1O[C@@H](n2cnc3c(N)ncnc32)[C@H](O)[C@@H]1O`, for which the inhibition was 10% in assay [1], more than 90% in assay [3], 90% in assay [5] and 90% in assay [6]. The inhibition entry in assay [2] is “inactive”. For the same compound, the Ki in assay [4] amounted to 31 µM. For the same compound, the EC50 at P2Y purinoceptor 1 was found to be 0.3 µM.
For `BP(=O)(OP(=O)(O)CP(=O)(O)OC[C@H]1O[C@@H](n2cnc3c(N)ncnc32)C[C@@H]1O)OP(=O)(O)CP(=O)(O)OC[C@H]1O[C@@H](n2cnc3c(N)ncnc32)C[C@@H]1O`, the inhibition in assay [1] amounted to 10%; in assay [3], 70%; in assay [5], 90%; in assay [6], 90%. Further, in assay [2], the inhibition result is “inactive”. For the same compound, the Ki in assay [4] came to 145 µM. The EC50 on P2Y purinoceptor 1 is not below 30 µM.
As to `Nc1ncnc2c1ncn2[C@@H]1O[C@H](COP(=O)(O)CP(=O)(O)OP(=O)(O)CP(=O)(O)OC[C@H]2O[C@@H](n3cnc4c(N)ncnc43)[C@H](O)[C@@H]2O)[C@@H](O)[C@H]1O`, the inhibition in assay [1] turned out to be 10%; in assay [3] it was 70%; in assay [5] it was 80%; in assay [6], 80%. For the same compound, in assay [2], the inhibition entry is “inactive”. Besides, the Ki in assay [4] is 147 µM. Moreover, the EC50 at P2Y purinoceptor 1 came to 9 µM.
